Screening results: PubChem, several laboratories
DNA FID counter = compounds displacing fluorescent DNA intercalator, primary screen, artefact control for HCV NS3 helicase inhibitor project, biochemical, FID fluorescence. DNA fluorescent intercalator displacement. inhibition, % at 7.9 µM. 290,000 compounds, 0.17% hits; in the data active = inhibition above about 37%;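 also: 0% = vehicle and 100% = reference compound; higher means more ethidium bromide displaced from hairpin DNA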
HCV NS3 hel inh = inhibitors of HCV NS3 helicase, primary screen, biochemical, Cy5 molecular beacon fluorescence; NS3 helicase DNA unwinding; inhibition, % at 10.9 µM; Hepatitis C virus NS3 helicase; 290,000 compounds, 0.56% hits;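 active = inhibition above the mean of all tested compounds plus 3 SD, set per campaign, cut at about 35% in these data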;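 also: 0% = DMSO wells and 100% = thioflavine S control wells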
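Assay system: hepatitis C virus NS3 helicase domain fragment enzyme. Also added: annealed dual-labelled DNA beacon duplex, ATP-started. Timing: 1 h reaction at 25 °C, ATP-initiated. Technique: Cy5 fluorescence at 0 and 60 min, beacon hairpin quenching. Evaluation: % inhibition of unwinding. Replication: one well per compound.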
HSP90 inh = HSP90 inhibitors, primary screen, cell lysate, luminescence | 290,000 compounds, 0.91% hits | Rabbit reticulocyte lysate, luciferase refolding luminescence, 3 h | inhibition, % at 5.6 µM | Heat shock protein HSP 90 (rabbit reticulocyte lysate; luciferase refolding);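 active = inhibition above the screen-wide mean plus 3 SD, computed separately per campaign, cut at about 16% in these data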;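 also: 0% = DMSO wells and 100% = 60 µM geldanamycin wells; inhibitors lower the luminescence because luciferase stays unfolded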
HCV core dimer = inhibitors of HCV core protein dimerization, primary screen, biochemical, TR-FRET, high-throughput; TR-FRET GST/Flag-core106 dimerization, 1536-well; inhibition, % at 5 µM; 300,000 compounds, 0.33% hits;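 active = inhibition above the mean of all tested compounds plus 3 SD, set per screening campaign, cut at about 45% in these data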
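Assay system: GST-tagged and Flag-tagged HCV core protein residues 1-106 / Times: compound-protein-antibody incubation 4 h at 22.5 °C / Signal: time-resolved FRET, ex 340 nm, em 617 and 671 nm / Evaluation: % inhibition based on acceptor/donor emission ratio / Benchmarks: wells lacking GST-core106 and wells with excess unlabelled core106 / Repeats: singlicate, one well per compound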
HSF-1 act = HSF-1 activators, primary screen, NIH3T3-HGL cells, MG132 stress, luminescence, single point | NIH3T3-HGL HSF-1 luciferase reporter, 8 h; 100% = twice DMSO control signal | activation, % at 9 µM | 300,000 compounds, 1.7% hits;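 active = mean replicate activation of at least 50% with a set share of replicates each reaching 50%; inconclusive = only one of those two conditions met; inactive = mean below 50% and too few replicates reaching it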;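 also: 0% = median of the neutral control wells and 100% = twice that signal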
HSF1 inhib = HSF1 inhibitors in luciferase reporter cells, primary screen, cell-based, NIH3T3, luminescence | 300,000 compounds, 0.77% hits | NIH3T3-HGL HSE-luciferase, MG132-induced, luminescence 8 h; stronger effect = lower value | activity change, negative = inhibition, % at 7.5 µM (by protocol);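 active = more than half of replicate wells show activity change below -50%, luminescence cut by over half; inconclusive = some wells, but at most half, below -50%; inactive = no replicate well below -50%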;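 also: luciferase reports HSF-1 transcriptional activity via heat shock element; 0% = median of DMSO wells and -100% = zero luminescence signal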
HSP90 confirm = HSP90 inhibitors, confirmation, cell lysate, luminescence; shares compounds with HSP90 inh; rabbit reticulocyte lysate, luciferase refolding luminescence, 3 h; inhibition, % at 5.9 µM; 2,300 compounds, 64% hits; in the data active = inhibition above about 18%;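 also: 0% = vehicle wells and 100% = reference inhibitor wells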
luciferase ctr = firefly luciferase inhibitors, HSP90 counter-screen, confirmation, artefact control for HSP90 inhibitor project, biochemical, luminescence, triplicate. AID 1847, 2009. 2,300 compounds, 48% hits. shares compounds with HSP90 inh. purified native firefly luciferase. inhibition, % at 5.9 µM;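 active = inhibition above the mean inhibition of all tested sample wells plus 3 SD, cut at about 10% in these data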;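 also: 0% = DMSO with luciferase and 100% = wells lacking luciferase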
Target sequence (P08659 whole entry, looked up): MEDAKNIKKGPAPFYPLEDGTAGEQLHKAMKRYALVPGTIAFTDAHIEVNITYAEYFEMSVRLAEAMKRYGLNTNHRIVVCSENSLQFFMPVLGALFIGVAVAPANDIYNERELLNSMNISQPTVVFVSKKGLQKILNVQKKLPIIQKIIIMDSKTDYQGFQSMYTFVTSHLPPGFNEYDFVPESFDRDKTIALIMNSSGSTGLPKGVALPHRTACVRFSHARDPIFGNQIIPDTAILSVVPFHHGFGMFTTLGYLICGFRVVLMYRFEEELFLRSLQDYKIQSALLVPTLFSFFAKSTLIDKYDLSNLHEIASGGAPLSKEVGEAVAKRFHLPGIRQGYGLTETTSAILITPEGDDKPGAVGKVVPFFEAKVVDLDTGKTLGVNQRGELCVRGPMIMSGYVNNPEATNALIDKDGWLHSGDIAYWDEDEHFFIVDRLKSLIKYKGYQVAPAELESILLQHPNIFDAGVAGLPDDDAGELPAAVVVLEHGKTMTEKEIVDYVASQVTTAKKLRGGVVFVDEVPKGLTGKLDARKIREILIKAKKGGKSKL
Numbers without * were called inactive. Rows were chosen to be rich in hits. Some 3.9% of all compounds tested hit in one or more screens of this group.

How did COc1ccc(CNC[C@@H](CCCCN(C)Cc2ccc(OC)cc2)N2C[C@H](c3ccccc3)N(CCc3ccc(Cl)c(Cl)c3)C(=O)C2=O)cc1 do in these assays?
DNA FID counter: 37.2*; HCV NS3 hel inh: -57.3; HSP90 inh: 17.5*; HCV core dimer: -10.6; HSF-1 act: -4.4; HSF1 inhib: 8.1; HSP90 confirm: 19.8*; luciferase ctr: -5.1

What do the screens show for `CC(=NC1CCCC1)c1c(C)[nH]n(-c2nc3ccccc3s2)c1=O`?
DNA FID counter: -1.1; HCV NS3 hel inh: 3.5; HSP90 inh: 18.8*; HCV core dimer: 9.4; HSF-1 act: -43.1; HSF1 inhib: -28.9; HSP90 confirm: 18.5*; luciferase ctr: 1.0

How did COc1cccc(/C=C/C(=O)c2ccc3c(c2)OCCO3)c1OC do in these assays?
DNA FID counter: -14.1; HCV NS3 hel inh: -14.1; HSP90 inh: 0.8; HCV core dimer: 1.8; HSF-1 act: 23.1; HSF1 inhib: 30.2

Results for c1ccc(-c2nnc(-c3ccccn3)s2)nc1 ?
DNA FID counter: 3.2; HCV NS3 hel inh: 10.9; HSP90 inh: 35.0*; HCV core dimer: -9.9; HSF1 inhib: 20.2; HSP90 confirm: 64.2*; luciferase ctr: 44.3*

What do the screens show for `CCCCC1(C)Cc2ccccc2C(=S)N1` (stereo unspecified)?
DNA FID counter: -2.2; HCV NS3 hel inh: -1.9; HSP90 inh: -0.7; HCV core dimer: -0.9; HSF-1 act: -13.3; HSF1 inhib: -2.4

How did CCOC(=O)N1CCC(N2C(=O)c3ccccc3C2Nc2ccc(Cl)cn2)CC1 (stereo unspecified) do in these assays?
DNA FID counter: -9.5; HCV NS3 hel inh: 6.3; HSP90 inh: -0.7; HCV core dimer: 11.8; HSF-1 act: 28.8; HSF1 inhib: 18.6

What do the screens show for `N#Cc1ccsc1NC(=O)COC(=O)c1ccc(NC(N)=O)cc1`?
DNA FID counter: 0.8; HCV NS3 hel inh: 10.4; HSP90 inh: 2.8; HCV core dimer: 6.5; HSF-1 act: 35.1; HSF1 inhib: 19.2

How did CC1=CC(C)(C)Nc2ccc(OC(=O)c3ccco3)cc21 do in these assays?
DNA FID counter: -7.2; HCV NS3 hel inh: 2.6; HSP90 inh: 17.3*; HCV core dimer: -12.4; HSF-1 act: -29.7; HSF1 inhib: -23.1; HSP90 confirm: 32.5*; luciferase ctr: -8.7

How did O=C1CCCc2nc3c(cc21)C(O)Oc1c-3ccc2ccccc12 (stereo unspecified) do in these assays?
DNA FID counter: -7.4; HCV NS3 hel inh: -2.8; HSP90 inh: 30.9*; HCV core dimer: 3.4; HSF-1 act: -5.1; HSF1 inhib: -3.1; HSP90 confirm: 38.4*; luciferase ctr: -21.2

How did Cc1cc(C(=O)COC(=O)c2ccc3c(c2)OCO3)c(C)n1CC1CCCO1 (stereo unspecified) do in these assays?
DNA FID counter: -22.5; HCV NS3 hel inh: -5.7; HSP90 inh: 28.9*; HCV core dimer: 4.3; HSF-1 act: -53.2; HSF1 inhib: -45.8; HSP90 confirm: 48.9*; luciferase ctr: 53.8*

What do the screens show for `O=C1CCCN1c1ccc(S(=O)(=O)N2CCCCC2)cc1[N+](=O)[O-]`?
DNA FID counter: -0.3; HCV NS3 hel inh: -9.3; HSP90 inh: -0.7; HCV core dimer: -1.8; HSF-1 act: -3.0; HSF1 inhib: -4.1

Results for CCOC(=O)CN1C(=O)/C(=C2\SC(=S)N(NC(=O)c3cccnc3)C2=O)c2ccccc21 ?
DNA FID counter: -0.7; HCV NS3 hel inh: 20.8; HSP90 inh: 0.5; HCV core dimer: 3.1; HSF-1 act: 5.6; HSF1 inhib: -2.8

How did CCOC(=O)c1ccc(N2CSC3=C(C#N)C(c4ccc(OC)cc4OC)CC(=O)N3C2)cc1 (stereo unspecified) do in these assays?
DNA FID counter: -39.8; HCV NS3 hel inh: 19.6; HSP90 inh: -0.3; HCV core dimer: 12.4; HSF-1 act: -41.2; HSF1 inhib: -24.9

What do the screens show for `CC(C)c1ccc(NCCC(=O)c2cccs2)cc1`?
DNA FID counter: -2.7; HCV NS3 hel inh: -0.9; HSP90 inh: 28.8*; HCV core dimer: -3.7; HSF-1 act: -18.8; HSF1 inhib: -9.2; HSP90 confirm: 34.8*; luciferase ctr: -8.6

Results for O=C(Cc1cccc2ccccc12)N1CCN(c2ncccn2)CC1 ?
DNA FID counter: -20.2; HCV NS3 hel inh: 2.6; HSP90 inh: 0.1; HCV core dimer: 2.1; HSF-1 act: 4.0; HSF1 inhib: 2.2

How did Cc1ccccc1Oc1nc2c(C)cccn2c(=O)c1/C=C(\C#N)C(=O)NC1CCS(=O)(=O)C1 (stereo unspecified) do in these assays?
DNA FID counter: -28.6; HCV NS3 hel inh: -1.5; HSP90 inh: 17.2*; HCV core dimer: 7.6; HSF-1 act: 71.8*; HSF1 inhib: 43.2; HSP90 confirm: 25.8*; luciferase ctr: -10.7

How did Cc1ccc(O)c(Nc2c3ccccc3nc3ccccc23)c1 do in these assays?
DNA FID counter: 4.9; HCV NS3 hel inh: -25.4; HSP90 inh: 38.9*; HCV core dimer: -19.2; HSF-1 act: 27.5; HSF1 inhib: 4.2; HSP90 confirm: 3.8; luciferase ctr: -3.5

What do the screens show for `Cc1cnc(NC(=O)C2COc3ccccc3O2)s1` (stereo unspecified)?
DNA FID counter: 3.2; HCV NS3 hel inh: 11.4; HSP90 inh: 46.4*; HCV core dimer: 2.4; HSP90 confirm: 70.3*; luciferase ctr: 70.5*

What do the screens show for `COc1cccc(-c2nc(-c3ccccn3)no2)c1`?
DNA FID counter: -3.2; HCV NS3 hel inh: -16.1; HSP90 inh: 68.8*; HCV core dimer: -6.9; HSF-1 act: -12.2; HSF1 inhib: -10.2; HSP90 confirm: 86.3*; luciferase ctr: 77.7*

Results for CC(NC(=O)/C=C/c1ccco1)c1nc2ccccc2n1Cc1c(Cl)cccc1Cl (stereo unspecified) ?
DNA FID counter: -24.1; HCV NS3 hel inh: 1.0; HSP90 inh: 3.2; HCV core dimer: 35.0; HSF-1 act: 33.0; HSF1 inhib: 23.3

What do the screens show for `CC(C)C(=O)Nc1nc2c(ncn2C2CC(O)C(CO)O2)c(=O)[nH]1` (stereo unspecified)?
DNA FID counter: 4.1; HCV NS3 hel inh: 1.4; HSP90 inh: 34.1*; HCV core dimer: -4.7; HSF-1 act: -8.4; HSF1 inhib: -5.0; HSP90 confirm: 4.4; luciferase ctr: -0.7

What do the screens show for `CCOC(=O)C1CCN(C(=O)c2c(-c3c(F)cccc3Cl)noc2C)CC1`?
DNA FID counter: -13.8; HCV NS3 hel inh: -3.5; HSP90 inh: -3.2; HCV core dimer: 1.8; HSF-1 act: -3.2; HSF1 inhib: 0.2
